One may read the Ki as the equilibrium dissociation constant of an inhibitor or competing ligand from its target. The low end stands for higher affinity, the high end for lower affinity.

For experiment [1], the target named is T1, D(2) dopamine receptor (Homo sapiens, UniProt P14416). The experiment in a line: In vitro for its ability to displace [3H]- spiperone from cloned human dopamine D2 long receptor expressed in CHO cells. It counts as cell-based. Put shortly:
(§1)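 [3H]Spiperone displacement from cloned human dopamine receptors stably expressed in CHO cells: D2long, D2short, D3 and D4.4 (the D4 line used the D4.4 variant). Ki values were determined.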

The target of a further experiment is T2, D(4) dopamine receptor (Homo sapiens, UniProt P21917).
T2 sequence (P21917 whole entry): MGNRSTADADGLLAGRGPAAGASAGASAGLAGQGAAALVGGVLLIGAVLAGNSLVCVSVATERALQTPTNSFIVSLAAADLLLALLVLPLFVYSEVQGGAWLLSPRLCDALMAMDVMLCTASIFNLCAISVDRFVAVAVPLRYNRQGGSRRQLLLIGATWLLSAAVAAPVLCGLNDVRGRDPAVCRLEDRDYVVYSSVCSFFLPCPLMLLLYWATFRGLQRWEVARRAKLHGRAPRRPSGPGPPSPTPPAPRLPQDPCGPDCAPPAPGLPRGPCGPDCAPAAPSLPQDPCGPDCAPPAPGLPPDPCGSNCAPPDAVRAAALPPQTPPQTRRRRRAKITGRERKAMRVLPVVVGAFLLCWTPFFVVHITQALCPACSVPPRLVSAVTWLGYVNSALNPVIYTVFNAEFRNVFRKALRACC
The experiment in a line: In vitro for its ability to displace [3H]- spiperone from cloned human Dopamine receptor D4 expressed in CHO cells. It counts as cell-based. Put shortly: as §1

Experiment [2] deals with T1, D(2) dopamine receptor. Nature of the experiment: In vitro for its ability to displace [3H]- spiperone from cloned human dopamine D2 short receptor expressed in CHO cells. It counts as cell-based. Put shortly:
as §1

The target in the next experiment is D(3) dopamine receptor (Homo sapiens, UniProt P35462). Nature of the experiment: Displacement of [3H]spiperone from human Dopamine receptor D3 expressed in CHO cells. It counts as cell-based. Put shortly: as §1
Chain of D(3) dopamine receptor (P35462 whole entry): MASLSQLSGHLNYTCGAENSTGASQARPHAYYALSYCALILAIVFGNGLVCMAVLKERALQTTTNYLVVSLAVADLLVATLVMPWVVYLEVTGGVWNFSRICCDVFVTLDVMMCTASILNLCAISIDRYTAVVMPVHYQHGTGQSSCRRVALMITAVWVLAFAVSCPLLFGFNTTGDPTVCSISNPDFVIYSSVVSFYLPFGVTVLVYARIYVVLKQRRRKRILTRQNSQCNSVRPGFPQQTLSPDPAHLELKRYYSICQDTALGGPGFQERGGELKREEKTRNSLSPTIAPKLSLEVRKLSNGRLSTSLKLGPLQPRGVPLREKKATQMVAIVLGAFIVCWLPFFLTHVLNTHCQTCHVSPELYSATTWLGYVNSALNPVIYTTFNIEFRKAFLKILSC
The target in another experiment is D(1A) dopamine receptor (Bos taurus, UniProt Q95136). The experiment in a line: In vitro for its ability to displace [3H]- SCH 23390 from Dopamine receptor D1 in bovine striatal membrane […]. It counts as cell-based, Striatum. In a few lines: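 D1 affinity was measured with bovine striatal membrane preparations and the D1-selective antagonist [3H]SCH 23390 as radioligand. Ki values were determined.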
Chain of D(1A) dopamine receptor (Q95136 whole entry): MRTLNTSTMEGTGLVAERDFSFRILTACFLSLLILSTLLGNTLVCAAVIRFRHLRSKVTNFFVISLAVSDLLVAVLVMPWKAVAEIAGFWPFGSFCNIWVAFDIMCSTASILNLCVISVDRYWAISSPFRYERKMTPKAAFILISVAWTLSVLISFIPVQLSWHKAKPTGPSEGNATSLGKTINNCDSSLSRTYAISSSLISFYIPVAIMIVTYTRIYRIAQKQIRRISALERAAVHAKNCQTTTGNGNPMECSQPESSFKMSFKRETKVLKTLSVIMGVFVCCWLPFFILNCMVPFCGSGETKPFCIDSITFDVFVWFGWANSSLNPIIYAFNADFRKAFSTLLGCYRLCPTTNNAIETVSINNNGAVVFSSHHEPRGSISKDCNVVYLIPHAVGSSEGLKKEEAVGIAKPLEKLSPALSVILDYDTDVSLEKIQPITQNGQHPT

The nature of experiment [3]: In vitro for its ability to displace [3H]- ketanserin from 5-hydroxytryptamine 2 receptor in porcine brain homogenate. It counts as tissue-based. Put shortly:
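5-HT2 binding was measured in porcine brain homogenates by displacement of [3H]ketanserine. Ki values were determined.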

In experiment [4] the target is T1, D(2) dopamine receptor. The experiment in a line: In vitro for its ability to displace [3H]- spiperone from cloned human Dopamine receptor D2L expressed in CHO cells. It counts as cell-based. Put shortly:
as §1

T1 sequence (P14416 whole entry): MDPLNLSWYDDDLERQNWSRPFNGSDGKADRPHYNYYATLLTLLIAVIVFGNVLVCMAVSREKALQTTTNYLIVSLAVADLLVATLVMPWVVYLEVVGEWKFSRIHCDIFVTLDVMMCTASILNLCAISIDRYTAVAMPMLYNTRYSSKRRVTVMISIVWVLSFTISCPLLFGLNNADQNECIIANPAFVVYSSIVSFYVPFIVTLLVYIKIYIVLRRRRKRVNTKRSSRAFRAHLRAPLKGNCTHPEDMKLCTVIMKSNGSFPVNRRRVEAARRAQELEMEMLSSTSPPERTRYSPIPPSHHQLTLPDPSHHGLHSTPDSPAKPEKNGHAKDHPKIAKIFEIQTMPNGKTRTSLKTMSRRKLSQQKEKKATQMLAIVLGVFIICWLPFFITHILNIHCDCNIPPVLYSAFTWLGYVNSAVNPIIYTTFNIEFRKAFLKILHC

As to `COc1ccc(Br)cc1C1=N[C@@H](CN2CCN(c3ccccc3)CC2)CO1` (stereo in doubt), the Ki at D(2) dopamine receptor [1] came to 400 nM; at D(4) dopamine receptor, 390 nM; on D(2) dopamine receptor [2] it was 110 nM; on D(3) dopamine receptor it was 1000 nM; at D(1A) dopamine receptor it was 2000 nM.
In the same order, the values of `COc1ccc(Br)cc1C1=N[C@@H](CN2CCN(c3ccccc3)CC2)[C@@H](C)O1` (stereo in doubt) are 21000 nM, 3300 nM, 18000 nM, 10000 nM and 480 nM.
As for `c1ccc(C2=NC[C@H](CN3CCN(c4ccccc4)CC3)N2)cc1` (stereo in doubt), the Ki at D(2) dopamine receptor [1] is 14000 nM; on D(2) dopamine receptor [2] it was 10000 nM; at D(3) dopamine receptor, 9000 nM.
Consider `c1ccc(C2=N[C@@H](CN3CCN(c4ccccc4)CC3)CS2)cc1` (stereo in doubt), for which the inhibition constant (Ki) at D(2) dopamine receptor [1] came to 1100 nM; on D(4) dopamine receptor, 1200 nM; on D(2) dopamine receptor [2], 720 nM; at D(3) dopamine receptor it was 1200 nM; on D(1A) dopamine receptor, 4500 nM.
For the compound `C[C@@H]1OC(c2ccccc2)=N[C@H]1CN1CCN(c2ccccc2)CC1` (stereo in doubt), the Ki at D(2) dopamine receptor [1] is 820 nM; at D(4) dopamine receptor, 440 nM; at D(2) dopamine receptor [2] it was 320 nM; on D(3) dopamine receptor, 710 nM; on D(1A) dopamine receptor, 2000 nM.
In the same order, the values of `c1ccc(C2=N[C@@H](CN3CCN(c4ccccc4)CC3)CO2)cc1` (stereo in doubt) are 690 nM, 410 nM, 330 nM, 690 nM and 4000 nM.
As to `c1ccc(C2=N[C@@H](CN3CCN(c4ccccc4)CC3)CO2)cc1` (stereo in doubt; 4a), the Ki on D(2) dopamine receptor [1] was 1700 nM; on D(4) dopamine receptor it was 340 nM; on D(2) dopamine receptor [2], 1100 nM; at D(3) dopamine receptor, 3300 nM; on D(1A) dopamine receptor, 9700 nM.
The like results for `C[C@@H]1OC(c2ccccc2)=N[C@H]1CN1CCN(c2ccccc2)CC1` (stereo in doubt; 4b) were, in that order, 3200 nM, 700 nM, 1900 nM, 2700 nM and 20000 nM.
The like results for `COc1ccc(Br)cc1C1=N[C@@H](CN2CCN(c3ccccc3)CC2)CO1` (stereo in doubt; 4c) were, in that order, 2200 nM, 1600 nM, 900 nM, 5200 nM and 9000 nM.
The like results for `COc1ccc(Br)cc1C1=N[C@@H](CN2CCN(c3ccccc3)CC2)[C@@H](C)O1` (stereo in doubt; 4d) were, in that order, 3700 nM, 290 nM, 2400 nM, 2500 nM and 3500 nM.
As to `c1ccc(C2=NC[C@H](CN3CCN(c4ccccc4)CC3)N2)cc1` (stereo in doubt; 4e), the Ki turned out to be 11000 nM on D(2) dopamine receptor [2]; 7100 nM on D(3) dopamine receptor; 870 nM in experiment [3]; 10000 nM on D(2) dopamine receptor [4]; 12000 nM at D(1A) dopamine receptor.
Take `c1ccc(C2=N[C@@H](CN3CCN(c4ccccc4)CC3)CS2)cc1` (stereo in doubt; 4f): the Ki at D(2) dopamine receptor [1] came to 1500 nM; on D(4) dopamine receptor, 1800 nM; at D(2) dopamine receptor [2] it was 1100 nM; at D(3) dopamine receptor (cho), 1200 nM; at D(1A) dopamine receptor it was 16000 nM.
